Tests used:
[1] = target: GABA-A receptor; anion channel; assay: Inhibition of radiolabeled antagonist [3H]-Ro- 15-1788 binding to benzodiazepine receptor from rat cortical membranes; assay type: cell membranes, Membrane
Method in brief: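 Rat (Sprague–Dawley, 250-300 g) cortical membranes, water-washed and frozen at -20 °C ≥18 h, then washed repeatedly in Krebs/HEPES pH 7.4. Nonspecific binding with 3 μM clonazepam. Filtration, scintillation counting.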

[2] = target: GABA-A receptor; anion channel (Rattus norvegicus) (UniProt O09028+P15431+P18506+P18508+P19969+P20236+P23574+P23576+P28471+P28473+P30191+P62813+P63079+P63138+Q91ZM7+Q9ES14); assay: Ratio of binding affinity to the GABA-A receptor in the presence and absence of GABA; assay type: protein-complex assay
Method in brief: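 [3H]-Ro 15-1788 displacement in washed rat cortical membranes (Krebs/HEPES pH 7.4, nipecotic acid 10^-4 M, 30 °C, 60 min) run with and without GABA at 0.3 mM. Nonspecific binding was defined by 3 μM clonazepam, and read-out was filtration with scintillation counting. The value is the ratio of the affinities obtained with GABA and without it.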

| SMILES | IC50 [1] [nM] | GABA shift [2] |
| --- | --- | --- |
| Cc1nc(-c2ncn3c2CN=C(c2ccccc2)c2ccccc2-3)no1 | 7 | 1.56 |
| CC(C)c1nc(-c2ncn3c2CN=C(c2ccccc2)c2cc(Cl)ccc2-3)no1 | 53 | 2.89 |
| CCc1noc(-c2ncn3c2CN(C)C(=O)c2cc(F)ccc2-3)n1 | 105 | 2.34 |
| Cc1noc(-c2ncn3c2CN=C(c2ccccc2)c2c(Cl)cccc2-3)n1 | 3.4 | 1.67 |
| Cc1noc(-c2ncn3c2CN(C)C(=O)c2ccccc2-3)n1 | 67 | 1.5 |
| CCc1nc(-c2ncn3c2CN=C(c2ccccc2Cl)c2ccccc2-3)no1 | 13 | 1.48 |
| CC(C)c1noc(-c2ncn3c2CN(C)C(=O)c2ccccc2-3)n1 | 105 | 2.19 |
| Cc1noc(-c2ncn3c2CN(C)C(=O)c2c(Cl)cccc2-3)n1 | 8.1 | 1.51 |
| CCc1noc(-c2ncn3c2CN=C(c2ccccc2)c2c(F)cccc2-3)n1 | 9.8 | 2.31 |
| Cc1nc(-c2ncn3c2CN=C(c2ccccc2)c2c(F)cccc2-3)no1 | 2.4 | 1.68 |
| CC(C)c1noc(-c2ncn3c2CN=C(c2ccccc2Cl)c2cc(Cl)ccc2-3)n1 | 45 | 1.81 |
| Cc1nc(-c2ncn3c2CN(C)C(=O)c2ccccc2-3)no1 | 27 | 1.28 |
| CCc1noc(-c2ncn3c2CN(C)C(=O)c2c(F)cccc2-3)n1 | 42 | 2.4 |
| CC(C)c1noc(-c2ncn3c2CN(C)C(=O)c2c(F)cccc2-3)n1 | 67 | 2.31 |
| CCCc1noc(-c2ncn3c2CN(C)C(=O)c2ccccc2-3)n1 | 120 | 2.08 |
| CCCc1noc(-c2ncn3c2CN=C(c2ccccc2)c2ccccc2-3)n1 | 43 | 1.8 |
| CCc1nc(-c2ncn3c2CN=C(c2ccccc2Cl)c2cc(Cl)ccc2-3)no1 | 9.4 | 1.86 |
| CCCc1noc(-c2ncn3c2CN=C(c2ccccc2)c2cc(Cl)ccc2-3)n1 | 120 | 2.57 |
| Cc1nc(-c2ncn3c2CN=C(c2ccccc2)c2c(Cl)cccc2-3)no1 | 1.3 | 1.44 |
| CC(C)c1noc(-c2ncn3c2CN=C(c2ccccc2)c2c(Cl)cccc2-3)n1 | 7.2 | 1.91 |
| CCCc1noc(-c2ncn3c2CN(C)C(=O)c2cc(F)ccc2-3)n1 | 42 | 2 |
| Cc1noc(-c2ncn3c2CN=C(c2ccccc2)c2c(F)cccc2-3)n1 | 8.3 | 1.84 |
| CCc1nc(-c2ncn3c2CN(C)C(=O)c2c(Cl)cccc2-3)no1 | 6.4 | 1.12 |
| CC(C)c1nc(-c2ncn3c2CN(C)C(=O)c2c(F)cccc2-3)no1 | 19 | 1.97 |
| Cc1nc(-c2ncn3c2CN=C(c2ccccc2)c2cc(Cl)ccc2-3)no1 | 71 | 1.17 |
| Cc1nc(-c2ncn3c2CN(C)C(=O)c2c(Cl)cccc2-3)no1 | 3.4 | 1.18 |

| SMILES | IC50 [1] [nM] | GABA shift [2] |
| --- | --- | --- |
| CCc1noc(-c2ncn3c2CN(C)C(=O)c2ccccc2-3)n1 | 51 | 1.79 |
| CCc1nc(-c2ncn3c2CN(C)C(=O)c2cc(F)ccc2-3)no1 | 27 | 1.84 |
| CCc1noc(-c2ncn3c2CN(C)C(=O)c2c(Cl)cccc2-3)n1 | 9.7 | 1.43 |
| CCCc1nc(-c2ncn3c2CN(C)C(=O)c2cc(F)ccc2-3)no1 | 27 | 1.96 |
| CCc1noc(-c2ncn3c2CN(C)C(=O)c2cc(Cl)ccc2-3)n1 | 600 | 0.91 |
| CCCc1noc(-c2ncn3c2CN=C(c2ccccc2Cl)c2cc(Cl)ccc2-3)n1 | 34 | 2.92 |
| CCCc1nc(-c2ncn3c2CN=C(c2ccccc2)c2cc(Cl)ccc2-3)no1 | 45 | 2.22 |
| CCCc1noc(-c2ncn3c2CN(C)C(=O)c2c(Cl)cccc2-3)n1 | 6 | 1.53 |
| CCc1noc(-c2ncn3c2CN=C(c2ccccc2)c2c(Cl)cccc2-3)n1 | 4.1 | 2.21 |
| CCc1noc(-c2ncn3c2CN=C(c2ccccc2)c2cc(Cl)ccc2-3)n1 | 160 | 2 |
| Cc1nc(-c2ncn3c2CN=C(c2ccccc2Cl)c2ccccc2-3)no1 | 6.7 | 1.35 |
| CCc1nc(-c2ncn3c2CN=C(c2ccccc2)c2c(F)cccc2-3)no1 | 7.5 | 1.82 |
| CCCc1nc(-c2ncn3c2CN(C)C(=O)c2c(Cl)cccc2-3)no1 | 3.8 | 1.41 |
| CCc1nc(-c2ncn3c2CN(C)C(=O)c2c(F)cccc2-3)no1 | 15 | 1.44 |
| CCCc1noc(-c2ncn3c2CN(C)C(=O)c2c(F)cccc2-3)n1 | 24 | 1.94 |
| Cc1noc(-c2ncn3c2CN(C)C(=O)c2c(F)cccc2-3)n1 | 22 | 1.85 |
| CCCc1nc(-c2ncn3c2CN=C(c2ccccc2)c2c(F)cccc2-3)no1 | 5.3 | 2.06 |
| CCCc1noc(-c2ncn3c2CN=C(c2ccccc2)c2c(Cl)cccc2-3)n1 | 5.2 | 1.85 |
| CCc1nc(-c2ncn3c2CN=C(c2ccccc2)c2cc(Cl)ccc2-3)no1 | 44 | 2.43 |
| O=C(OCC1CC1)c1ncn2c1C1CCN1C(=O)c1c(Cl)cccc1-2 (stereo unspecified) | 4.2 | 1.7 |
| CCc1noc(-c2ncn3c2CN=C(c2ccccc2Cl)c2cc(Cl)ccc2-3)n1 | 25 | 2.11 |
| CC(C)c1noc(-c2ncn3c2CN=C(c2ccccc2)c2c(F)cccc2-3)n1 | 1.4 | 2.03 |
| Cc1noc(-c2ncn3c2CN=C(c2ccccc2Cl)c2cc(Cl)ccc2-3)n1 | 110 | 2.28 |
| CC(C)c1noc(-c2ncn3c2CN=C(c2ccccc2)c2cc(Cl)ccc2-3)n1 | 120 | 1.06 |
| CC(C)c1noc(-c2ncn3c2CN(C)C(=O)c2cc(F)ccc2-3)n1 | 100 | 1.86 |
| CC(C)c1nc(-c2ncn3c2CN=C(c2ccccc2)c2ccccc2-3)no1 | 18 | 2.57 |

| SMILES | IC50 [1] [nM] | GABA shift [2] |
| --- | --- | --- |
| CC(C)c1nc(-c2ncn3c2CN=C(c2ccccc2)c2c(Cl)cccc2-3)no1 | 6.9 | 1.82 |
| CCCc1nc(-c2ncn3c2CN=C(c2ccccc2Cl)c2ccccc2-3)no1 | 12 | 1.68 |
| CC(C)c1nc(-c2ncn3c2CN=C(c2ccccc2)c2c(F)cccc2-3)no1 | 6.1 | 2.08 |
| CC(C)c1nc(-c2ncn3c2CN=C(c2ccccc2Cl)c2cc(Cl)ccc2-3)no1 | 12 | 2.79 |
| CC(C)c1nc(-c2ncn3c2CN=C(c2ccccc2Cl)c2ccccc2-3)no1 | 14 | 1.64 |
| CC(C)c1nc(-c2ncn3c2CN(C)C(=O)c2c(Cl)cccc2-3)no1 | 3.6 | 2.37 |
| Cc1noc(-c2ncn3c2CN(C)C(=O)c2cc(F)ccc2-3)n1 | 50 | 1.47 |
| Cc1nc(-c2ncn3c2CN(C)C(=O)c2c(F)cccc2-3)no1 | 11 | 1.65 |
| CCc1nc(-c2ncn3c2CN(C)C(=O)c2ccccc2-3)no1 | 22 | 1.8 |
| CC(C)c1noc(-c2ncn3c2CN=C(c2ccccc2Cl)c2ccccc2-3)n1 | 31 | 1.83 |
| CC(C)c1nc(-c2ncn3c2CN(C)C(=O)c2ccccc2-3)no1 | 53 | 2.4 |
| CC(C)c1noc(-c2ncn3c2CN(C)C(=O)c2c(Cl)cccc2-3)n1 | 14 | 1.86 |
| CCc1noc(-c2ncn3c2CN=C(c2ccccc2)c2ccccc2-3)n1 | 19 | 1.2 |
| CC(C)c1nc(-c2ncn3c2CN(C)C(=O)c2cc(F)ccc2-3)no1 | 43 | 2.76 |
| CC(C)(C)OC(=O)c1ncn2c1C1CCCN1C(=O)c1c(Br)cccc1-2 (stereo unspecified) | 0.6 | 1.34 |
| CC(C)c1noc(-c2ncn3c2CN=C(c2ccccc2)c2ccccc2-3)n1 | 52 | 1.7 |
| CCCc1nc(-c2ncn3c2CN(C)C(=O)c2c(F)cccc2-3)no1 | 14 | 1.7 |
| Cc1nc(-c2ncn3c2CN(C)C(=O)c2cc(F)ccc2-3)no1 | 21 | 1.53 |
| CCCc1nc(-c2ncn3c2CN=C(c2ccccc2Cl)c2cc(Cl)ccc2-3)no1 | 8.2 | 1.81 |
| CCc1nc(-c2ncn3c2CN=C(c2ccccc2)c2c(Cl)cccc2-3)no1 | 2.8 | 1.65 |
| CCCc1nc(-c2ncn3c2CN=C(c2ccccc2)c2c(Cl)cccc2-3)no1 | 3.9 | 1.7 |
| CCc1nc(-c2ncn3c2CN=C(c2ccccc2)c2ccccc2-3)no1 | 16 | 2.11 |
| Cc1nc(-c2ncn3c2CN=C(c2ccccc2Cl)c2cc(Cl)ccc2-3)no1 | 20 | 1.83 |
| CCCc1nc(-c2ncn3c2CN(C)C(=O)c2ccccc2-3)no1 | 34 | 2 |
| Cc1noc(-c2ncn3c2CN=C(c2ccccc2Cl)c2ccccc2-3)n1 | 31 | 1.29 |
| Cc1noc(-c2ncn3c2CN=C(c2ccccc2)c2cc(Cl)ccc2-3)n1 | 180 | 1.84 |

— ChEMBL document CHEMBL1124349, “Novel benzodiazepine receptor partial agonists: oxadiazolylimidazobenzodiazepines” (J Med Chem, 1989)
